The subject of one data set is L6. Put plainly: Cytotoxicity against rat L6 cells. It counts as cell-based.
In another data set the test system is Leishmania amazonensis. The data set is described as follows: Antileishmanial activity against intracellular Leishmania amazonensis. It is filed as functional, organism-based.
The test system of a further data set is Nucleic Acid. The data set is described as follows: Binding affinity to poly(dA-dT)n DNA assessed as increase in melting temperature at 0.3 mol compound per mole of DNA by spectrophotometry. It counts as nucleic-acid assay. The procedure, abridged: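 Thermal melting monitored by UV absorbance in 1 cm quartz cuvettes, heated at 0.5 °C/min under thermistor control. CAC 10 buffer: cacodylic acid 10 mM, EDTA 1 mM, NaCl 100 mM, pH 7.0. DNA concentration set from absorbance at 260 nm. Complex at 0.3 mol compound per mol DNA, with DNA alone as control. ΔTm taken from the peak of first-derivative (dA/dT) curves.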

Data set [1] relates to Mus musculus. Put plainly: Toxicity in uninfected mouse assessed as induction of severe tremors at 30 mg/kg, ip measured 10 mins post dose. It counts as organism-based. Set-up: dose 30 mg/kg, route intraperitoneal. The settings on record: in vivo.
Data set [2] concerns Mus musculus. The data set is described as follows: Toxicity in uninfected mouse assessed as induction of severe tremors at 10 mg/kg, ip measured 40 mins post dose. It is filed as organism-based. Set-up: dose 10 mg/kg, route intraperitoneal. The settings on record: in vivo.
Data set [3] can be described thus: Selectivity index, ratio of IC50 for rat L6 cells to IC50 for intracellular Leishmania donovani. It is filed as toxicity, cell-based.
A further data set concerns Leishmania donovani. The data set is described as follows: Antileishmanial activity against intracellular Leishmania donovani. It counts as functional, organism-based.

pIC50: −log10 of the molar value.

Take `N=C(Nc1ccccn1)c1ccc(C(=N)Nc2ccccn2)cc1`: the pIC50 in the data set on L6 is under 3.69; in the data set on Leishmania amazonensis, 5.29. Moreover, the ΔTm with Nucleic Acid was found to be 0.5 °C.

Turning to `N=C(Nc1ccc(NC(=N)c2ccccn2)cc1)c1ccccn1`, the figures for the pIC50 in the data set with L6 and in the data set with Leishmania amazonensis were under 3.67 and under 5.00, respectively. Also, the ΔTm in the data set on Nucleic Acid was 0 °C.

Consider `Cl.Cl.N=C(Nc1ccc(-c2ccc(NC(=N)c3ccccn3)cc2)cc1)c1ccccn1`, for which the pIC50 is 4.33 in the data set with L6, 6.12 in the data set on Leishmania amazonensis and 7.10 with Leishmania donovani. Further, the Activity result in the data set with Mus musculus [1] and in the data set with Mus musculus [2] was “Toxic” each time. The ΔTm in the data set on Nucleic Acid was 6 °C. For the same compound, in data set [3], the “Selectivity Index” value is given as 594.

The compound `N=C(Nc1ccc(NC(=N)c2ncccn2)cc1)c1ncccn1` showed a negative logarithm of the IC50 (pIC50) in the data set with L6 of under 3.68. Also, the ΔTm in the data set on Nucleic Acid was 0 °C.

Turning to `CC(C)Oc1cc(NC(=N)c2ccccn2)ccc1-c1ccc(NC(=N)c2ccccn2)cc1OC(C)C.Cl.Cl`, the pIC50 was 4.64 in the data set on L6, 6.85 with Leishmania amazonensis and 7.60 in the data set on Leishmania donovani. For the same compound, the Activity result with Mus musculus [1] is “Toxic”. Further, the shift in melting temperature (ΔTm) with Nucleic Acid worked out at 0.1 °C. Also, the “Selectivity Index” value in data set [3] is listed as 916.

For the compound `N=C(Nc1ccc(COCc2ccc(NC(=N)c3ccccn3)cc2)cc1)c1ccccn1`, the pIC50 in the data set with L6 is 4.67; with Leishmania amazonensis, 5.96. Moreover, the ΔTm in the data set with Nucleic Acid was 4 °C.

On to `Cl.Cl.N=C(Nc1ccc(Oc2ccc(NC(=N)c3ccccn3)cc2)cc1)c1ccccn1`, for which the pIC50 in the data set with L6 was 5.30; in the data set with Leishmania amazonensis, 6.17; with Leishmania donovani it was 7.55. The Activity result in the data set on Mus musculus [1] is reported as “Toxic”. Moreover, the thermal shift (ΔTm) in the data set on Nucleic Acid came out at 5.2 °C. The “Selectivity Index” value in data set [3] is on record as 178.

Consider `N=C(Nc1ccc(Cc2ccc(NC(=N)c3ccccn3)cc2)cc1)c1ccccn1`, for which the pIC50 in the data set with L6 is 4.03; in the data set with Leishmania amazonensis, under 5.00. Also, the ΔTm in the data set on Nucleic Acid was determined as 2.1 °C.

`CC(C)Oc1cc(NC(=N)c2ccccn2)ccc1-c1ccc(-c2ccc(NC(=N)c3ccccn3)cc2OC(C)C)o1`: in the data set on L6, the pIC50 was 5.52. Besides, the ΔTm with Nucleic Acid came to 6 °C.

Broadly, the pIC50 is −log10 of the IC50, conventionally taken in molar units. As a reminder, the ΔTm is the change in melting temperature against a reference sample.

Values taken from ChEMBL document CHEMBL2062466, “Synthesis, DNA binding and antileishmanial activity of low molecular weight bis-arylimidamides” (Eur J Med Chem, 2012).
